pEC50: −log10 of the molar value. Values after ≈ are worked out from the molar mass of the structure shown. One block for each molecule: values may come before it. Active and inactive are the calls of the source. The calls are words filed in the database; no cut-off is given here. Starred links: 1 amine or outer side, 2 acyl side, 3 side chain; linkers in the order of their positions; H or OH if unused. Positions of bridges follow the written chain, without caps; N, C: chain ends. Non-standard residues stand in square brackets, D forms with d. Residues, ends and D or L forms follow the SMILES beside them. Chains are numbered I, II in the order given. Actinocin(1to9) = Cc1c2oc3c(C)ccc(C(=O)[*:2])c3nc-2c(C(=O)[*:1])c(N)c1=O; NMeV = CN[C@H](C(=O)O)C(C)C; Sar = CNCC(=O)O
How the values were obtained:
[1] = system: Staphylococcus aureus; experiment: Antibacterial activity against Staphylococcus aureus ATCC 6538 after 16 to 48 hrs; assay type: functional
How it was run: (§1)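 MIC determined against each bacterial strain after 16–48 h incubation, in triplicate. DMSO vehicle was the negative control, and kanamycin and ampicillin were the positive controls.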

[2] = system: Micrococcus luteus; experiment: Antibacterial activity against Micrococcus luteus ATCC 15307 after 16 to 48 hrs; assay type: functional; how it was run: as §1
[3] = system: Bacillus subtilis; experiment: Antibacterial activity against Bacillus subtilis ATCC 6633 after 16 to 48 hrs; assay type: functional; how it was run: as §1
[4] = system: Mycolicibacterium aurum; experiment: Antibacterial activity against Mycobacterium aurum ATCC 23366 after 16 to 48 hrs; assay type: functional; how it was run: as §1
[5] = system: Escherichia coli; experiment: Antibacterial activity against Escherichia coli ATCC 12435 after 16 to 48 hrs; assay type: functional; how it was run: as §1
[6] = system: Salmonella enterica; experiment: Antibacterial activity against Salmonella enterica ATCC 10708 after 16 to 48 hrs; assay type: functional; how it was run: as §1
[7] = system: Saccharomyces cerevisiae; experiment: Antifungal activity against Saccharomyces cerevisiae ATCC 204508 after 16 to 48 hrs; assay type: functional
How it was run: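 MIC determined against the S. cerevisiae strain after 16–48 h incubation, in triplicate. DMSO vehicle was the negative control and amphotericin B the positive control.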

[8] = system: A549; experiment: Antiproliferative activity against human A549 cells assessed as reduction in cell viability after 72 hrs by alamar blue assay; assay type: functional, cell-based; settings: A549, 72 h
How it was run: (§2)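 Cancer cell viability measured after 72 h exposure, in triplicate, and EC50/IC50 derived. DMSO served as the negative control. Positive controls were actinomycin D at 20 μM and H2O2 at 2 mM, each taken as 0% viable cells.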

[9] = system: PC-3; experiment: Antiproliferative activity against human PC3 cells assessed as reduction in cell viability after 72 hrs by alamar blue assay; assay type: functional, cell-based; settings: PC-3, 72 h; how it was run: as §2
[10] = system: Ambystoma mexicanum; experiment: Toxicity in axolotl embryo at 1 uM after 7 days by tail regeneration assay; assay type: organism-based; settings: in vivo, 168 h
How it was run: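 Axolotl embryos (Ambystoma Genetic Stock Center) had the tail amputated and were exposed to 1 μM compound. Regeneration, judged by a rounded tail tip, was scored at 7 days post-amputation. DMSO vehicle was the negative control and geldanamycin the positive control.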

[11] = system: A549; experiment: Antiproliferative activity against human A549 cells assessed as cell viability at 20 uM after 72 hrs by alamar blue assay relative to control; assay type: functional; settings: A549, 72 h, read-out: Activity
[12] = system: PC-3; experiment: Antiproliferative activity against human PC3 cells assessed as cell viability at 20 uM after 72 hrs by alamar blue assay relative to control; assay type: functional; settings: PC-3, 72 h, read-out: Activity
[13] = biological target: Eukaryotic translation initiation factor 4E-binding protein 1 (Homo sapiens) (UniProt Q13541); experiment: Inhibition of 4E-BP1 phosphorylation in human HCT116 cells at 1 uM after 6 hrs by Western blot analysis; assay type: cell-based
How it was run: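 HCT116 cells treated for 6 h with compound at 1 or 2 μM, or with DMSO as negative control. Lysates analysed by Western blot for phosphorylated 4E-BP1 alongside related proteins.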

Chain of Eukaryotic translation initiation factor 4E-binding protein 1 (Homo sapiens) (Q13541 whole entry): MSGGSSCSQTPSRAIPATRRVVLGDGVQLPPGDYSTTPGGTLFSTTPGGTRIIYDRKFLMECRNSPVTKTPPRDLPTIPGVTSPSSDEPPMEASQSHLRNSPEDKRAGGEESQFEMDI

Structure (SMILES): CC1(C)S[C@@H]2[C@H](NC(=O)[C@H](N)c3ccccc3)C(=O)N2[C@H]1C(=O)O [AMPICILLIN]
MIC [1]: 12 µM (≈ 4.19 µg/mL)
MIC [2]: 25 µM (≈ 8.74 µg/mL)
MIC [5]: 25 µM (≈ 8.74 µg/mL)
MIC [6]: 25 µM (≈ 8.74 µg/mL)

Structure (SMILES): C[C@@H]1[C@H](O)[C@@H](C)/C=C/C=C/C=C/C=C/C=C/C=C/C=C/[C@H](O[C@@H]2O[C@H](C)[C@@H](O)[C@H](N)[C@@H]2O)C[C@@H]2O[C@](O)(C[C@@H](O)C[C@@H](O)[C@H](O)CC[C@@H](O)C[C@@H](O)CC(=O)O[C@H]1C)C[C@H](O)[C@H]2C(=O)O [AMPHOTERICIN B]
MIC [7]: 2 µM (≈ 1.85 µg/mL)

Structure (SMILES): Cc1cc(=O)n(C)c2c(O)c3c(cc12)c(C)cc(=O)n3C
MIC [1]: 12 µM (≈ 3.41 µg/mL)
MIC [2]: 12 µM (≈ 3.41 µg/mL)
MIC [3]: 6 µM (≈ 1.71 µg/mL)
MIC [4]: > 24 µM
MIC [5]: > 24 µM
MIC [6]: > 24 µM
MIC [7]: > 24 µM
pEC50 [8]: 4.82
pEC50 [9]: 5.94

Structure (SMILES): Cc1cc(=O)n2c3c(c4c(cc13)c(C(=O)O)cc(=O)n4C)OC2
MIC [1]: > 24 µM
MIC [2]: > 24 µM
MIC [3]: > 24 µM
MIC [4]: > 24 µM
MIC [5]: > 24 µM
MIC [6]: > 24 µM
MIC [7]: > 24 µM
pEC50 [8]: < 4.00
pEC50 [9]: < 4.00

Structure (SMILES): C/C=C/C=C/[C@H]1C[C@H](O)CCN1
MIC [1]: > 24 µM
MIC [2]: > 24 µM
MIC [3]: > 24 µM
MIC [4]: > 24 µM
MIC [5]: > 24 µM
MIC [6]: > 24 µM
MIC [7]: > 24 µM
pEC50 [8]: < 4.00
pEC50 [9]: < 4.00

Structure (SMILES): NC[C@H]1O[C@H](O[C@H]2[C@H](O)[C@@H](O[C@H]3O[C@H](CO)[C@@H](O)[C@H](N)[C@H]3O)[C@H](N)C[C@@H]2N)[C@H](O)[C@@H](O)[C@@H]1O [KANAMYCIN]
MIC [1]: 7.5 µM (≈ 3.63 µg/mL)
MIC [2]: 15 µM (≈ 7.27 µg/mL)
MIC [3]: 2 µM (≈ 0.969 µg/mL)
MIC [5]: 7.5 µM (≈ 3.63 µg/mL)
MIC [6]: 14 µM (≈ 6.78 µg/mL)

Structure (SMILES): Cc1c2oc3c(C)ccc(C(=O)N[C@@H]4C(=O)N[C@H](C(C)C)C(=O)N5CCC[C@H]5C(=O)N(C)CC(=O)N(C)[C@@H](C(C)C)C(=O)O[C@@H]4C)c3nc-2c(C(=O)N[C@@H]2C(=O)N[C@H](C(C)C)C(=O)N3CCC[C@H]3C(=O)N(C)CC(=O)N(C)[C@@H](C(C)C)C(=O)O[C@@H]2C)c(N)c1=O [DACTINOMYCIN] (I: T[dV]P[Sar][NMeV] / II: T[dV]P[Sar][NMeV]; ester I:1-I:C, II:1-II:C; linker I:N-II:N via Actinocin(1to9))
viability at 20 µM [11]: 0%
viability at 20 µM [12]: 0%

Structure (SMILES): Cc1cc(=O)n2c3c(c4c(cc13)c(CO)cc(=O)n4C)OC2
MIC [1]: > 24 µM
MIC [2]: 12 µM (≈ 3.58 µg/mL)
MIC [3]: 12 µM (≈ 3.58 µg/mL)
MIC [4]: > 24 µM
MIC [5]: > 24 µM
MIC [6]: > 24 µM
MIC [7]: > 24 µM
pEC50 [8]: < 4.00
pEC50 [9]: < 4.00

Structure (SMILES): Cc1cc(=O)[nH]c2c1C(=O)c1c(C)cc(=O)n(C)c1C2=O
MIC [1]: 12 µM (≈ 3.41 µg/mL)
MIC [2]: 12 µM (≈ 3.41 µg/mL)
MIC [3]: 12 µM (≈ 3.41 µg/mL)
MIC [4]: > 24 µM
MIC [5]: > 24 µM
MIC [6]: > 24 µM
MIC [7]: > 24 µM
pEC50 [8]: 6.60
pEC50 [9]: 6.82
inhibition [13]: Active

Structure (SMILES): Cc1cc(=O)[nH]c2c(O)c3c(cc12)c(CO)cc(=O)n3C
MIC [1]: > 24 µM
MIC [2]: > 24 µM
MIC [3]: > 24 µM
MIC [4]: > 24 µM
MIC [5]: > 24 µM
MIC [6]: > 24 µM
MIC [7]: > 24 µM
pEC50 [8]: < 4.00
pEC50 [9]: < 4.00

Further lines, with some results ahead:

MIC [1]: 0.075 µM (≈ 0.0392 µg/mL)
MIC [2]: 0.15 µM (≈ 0.0784 µg/mL)
MIC [3]: 0.02 µM (≈ 0.0104 µg/mL)
MIC [4]: 12 µM (≈ 6.27 µg/mL)
MIC [5]: > 24 µM
MIC [6]: > 24 µM
MIC [7]: 3 µM (≈ 1.57 µg/mL)
pEC50 [8]: < 4.00
pEC50 [9]: < 4.00
Structure (SMILES): COC(=O)c1cc2cc3c(c(O)c2c(=O)o1)O[C@]1(CC3)Cc2c(O)c3c(c(O)c2O1)C(=O)C(OC)=CC3=O
Activity [10]: Non-Toxic

MIC [4]: 2 µM (≈ 1.65 µg/mL)
Structure (SMILES): CO[C@H]1/C=C/O[C@@]2(C)Oc3c(C)c(O)c4c(O)c(c(/C=N/N5CCN(C)CC5)c(O)c4c3C2=O)NC(=O)/C(C)=C\C=C\[C@H](C)[C@H](O)[C@@H](C)[C@@H](O)[C@@H](C)[C@H](OC(C)=O)[C@@H]1C [RIFAMPIN]

MIC [1]: 3 µM (≈ 1.61 µg/mL)
MIC [2]: 1.5 µM (≈ 0.805 µg/mL)
MIC [3]: 0.4 µM (≈ 0.215 µg/mL)
MIC [4]: > 24 µM
MIC [5]: > 24 µM
MIC [6]: > 24 µM
MIC [7]: > 24 µM
pEC50 [8]: < 4.00
pEC50 [9]: < 4.00
Structure (SMILES): COC(=O)c1cc2cc(CCc3cc4c(o3)C(=O)c3c(O)c(OC)cc(OC)c3C4=O)c(O)c(O)c2c(=O)o1

MIC [1]: 12 µM (≈ 6.44 µg/mL)
MIC [2]: 6 µM (≈ 3.22 µg/mL)
MIC [3]: 12 µM (≈ 6.44 µg/mL)
MIC [4]: > 24 µM
MIC [5]: > 24 µM
MIC [6]: > 24 µM
MIC [7]: 12 µM (≈ 6.44 µg/mL)
pEC50 [8]: < 4.00
pEC50 [9]: < 4.00
Structure (SMILES): COC(=O)c1cc2cc3c(c(O)c2c(=O)o1)O[C@]1(CC3)CC2=C(O1)C(=O)c1c(O)c(OC)cc(OC)c1C2=O

Reference: ChEMBL document CHEMBL4414678, “Structure Determination, Functional Characterization, and Biosynthetic Implications of Nybomycin Metabolites from a Mining Reclamation Site-Associated Streptomyces” (J Nat Prod, 2019)
